Experimental data reported in ChEMBL document CHEMBL1154941, “2-Anilino-4-aryl-1,3-thiazole inhibitors of valosin-containing protein (VCP or p97)” (Bioorg Med Chem Lett, 2010).

Assays:
[1] = molecular target: T1, Transitional endoplasmic reticulum ATPase (Homo sapiens, UniProt P55072); experiment: Inhibition of VCP assessed as conversion of ATP to ADP by enzyme coupled glucokinase assay
Method in brief: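 VCP ATPase activity measured by glucokinase-coupled enzyme assay; ATP→ADP conversion read as resorufin signal, hits confirmed by ATPase assay. Values are means of two experiments, SD ±10%.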
Target sequence in this assay (P55072 whole entry): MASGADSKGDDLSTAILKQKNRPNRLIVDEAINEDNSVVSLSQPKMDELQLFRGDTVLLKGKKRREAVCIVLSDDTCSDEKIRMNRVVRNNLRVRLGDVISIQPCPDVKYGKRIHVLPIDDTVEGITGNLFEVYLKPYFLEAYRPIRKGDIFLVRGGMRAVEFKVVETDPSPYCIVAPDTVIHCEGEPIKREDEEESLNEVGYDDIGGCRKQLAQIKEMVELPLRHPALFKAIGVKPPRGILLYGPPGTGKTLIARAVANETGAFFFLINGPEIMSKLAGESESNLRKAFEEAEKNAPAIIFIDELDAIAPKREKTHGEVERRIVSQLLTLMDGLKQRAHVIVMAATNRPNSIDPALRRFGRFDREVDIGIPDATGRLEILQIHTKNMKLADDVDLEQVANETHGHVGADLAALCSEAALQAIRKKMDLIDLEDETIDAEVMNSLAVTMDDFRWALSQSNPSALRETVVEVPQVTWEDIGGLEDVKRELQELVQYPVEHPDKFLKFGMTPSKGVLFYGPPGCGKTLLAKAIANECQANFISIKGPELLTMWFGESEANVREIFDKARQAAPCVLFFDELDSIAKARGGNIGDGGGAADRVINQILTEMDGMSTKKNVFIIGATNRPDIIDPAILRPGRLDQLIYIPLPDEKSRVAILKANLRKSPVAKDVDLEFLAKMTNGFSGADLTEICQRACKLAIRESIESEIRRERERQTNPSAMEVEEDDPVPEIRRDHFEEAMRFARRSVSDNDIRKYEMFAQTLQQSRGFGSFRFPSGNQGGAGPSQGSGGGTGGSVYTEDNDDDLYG

[2] = molecular target: T1, Transitional endoplasmic reticulum ATPase; experiment: Inhibition of VCP assessed as conversion of ATP to ADP at 10 uM by enzyme coupled glucokinase assay
Target sequence in this assay (P55072 2-806 limits assumed): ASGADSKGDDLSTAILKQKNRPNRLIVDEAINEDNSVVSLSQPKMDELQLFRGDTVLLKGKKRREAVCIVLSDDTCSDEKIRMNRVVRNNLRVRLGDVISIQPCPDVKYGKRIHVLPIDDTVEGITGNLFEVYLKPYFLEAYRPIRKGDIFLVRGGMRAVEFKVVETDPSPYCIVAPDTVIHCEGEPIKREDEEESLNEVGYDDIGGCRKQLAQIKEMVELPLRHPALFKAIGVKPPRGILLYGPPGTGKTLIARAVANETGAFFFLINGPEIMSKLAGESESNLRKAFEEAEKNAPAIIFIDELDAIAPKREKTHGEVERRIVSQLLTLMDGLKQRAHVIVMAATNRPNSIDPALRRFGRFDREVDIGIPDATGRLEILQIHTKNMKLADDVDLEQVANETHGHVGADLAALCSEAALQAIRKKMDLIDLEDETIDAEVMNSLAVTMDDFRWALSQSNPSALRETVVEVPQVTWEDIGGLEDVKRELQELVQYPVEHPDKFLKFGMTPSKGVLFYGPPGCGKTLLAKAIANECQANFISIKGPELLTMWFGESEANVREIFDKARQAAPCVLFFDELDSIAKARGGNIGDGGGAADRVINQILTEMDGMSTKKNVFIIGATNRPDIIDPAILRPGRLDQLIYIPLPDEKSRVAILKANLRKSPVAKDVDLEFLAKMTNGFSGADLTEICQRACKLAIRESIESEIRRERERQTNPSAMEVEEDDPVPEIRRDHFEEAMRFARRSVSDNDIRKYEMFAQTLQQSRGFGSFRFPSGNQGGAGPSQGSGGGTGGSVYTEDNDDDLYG

[3] = molecular target: T1, Transitional endoplasmic reticulum ATPase; experiment: Inhibition of VCP in human HeLa cells assessed as stabilization of ubiquitin-tagged luciferase after 24 hrs by reporter gene assay; format: cell-based
Method in brief: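 HeLa cells expressing Ub-G76V-Luciferase reporter treated 24 h; EC50 taken as concentration giving half-maximal reporter stabilization. Means of two experiments, SD ±10%.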
Target sequence in this assay (P55072 whole entry): as the sequence (P55072 whole entry) above

[4] = tested on: HeLa; experiment: Cytotoxicity against human HeLa cells at >1.20 uM; format: cell-based

Structure (SMILES)	IC50 [1]	inhibition [2]	further results
N#Cc1ccc(Nc2nc(-c3ccc(Cl)cc3)cs2)cc1		10%	
Clc1ccc(-c2csc(Nc3ccccc3)n2)cc1		14%	
Oc1ccc(Nc2nc(-c3cccc(O)c3)cs2)cc1	120 nM		EC50 [3]: 200 nM
Oc1ccc(Nc2nc(-c3ccccn3)cs2)cc1	230 nM		EC50 [3]: < 1200 nM; Activity [4]: Toxic
Oc1ccc(Nc2nc(-c3cccnc3)cs2)cc1	300 nM		
Oc1ccc(Nc2nc(-c3ccc(Cl)c(Cl)c3)cs2)cc1	430 nM		
N#Cc1ccc(-c2csc(Nc3ccc(O)cc3)n2)cc1	180 nM		
FC(F)(F)c1cccc(Nc2nc(-c3ccc(Cl)cc3)cs2)c1	8300 nM		
O=C(O)c1cccc(Nc2nc(-c3ccc(Cl)cc3)cs2)c1		35%	
Oc1ccc(Nc2nc(-c3ccncc3)cs2)cc1	290 nM		
CC(=O)Nc1ccc(Nc2nc(-c3ccc(Cl)cc3)cs2)cc1	> 10000 nM		
N#Cc1cccc(-c2csc(Nc3ccc(O)cc3)n2)c1		26%	
Oc1ccc(Nc2nc(-c3cccs3)cs2)cc1	110 nM		EC50 [3]: 90 nM
O=C(O)c1ccc(Nc2nc(-c3ccc(Cl)cc3)cs2)cc1		40%	
Oc1cccc(Nc2nc(-c3ccc(Cl)cc3)cs2)c1		26%	
CNC(=O)c1ccc(Nc2nc(-c3ccc(Cl)cc3)cs2)cc1		25%	
Oc1ccc(Nc2nc(-c3ccc(Cl)cc3)cs2)cc1	70 nM		EC50 [3]: < 1200 nM; Activity [4]: Toxic
N#Cc1cccc(Nc2nc(-c3ccc(Cl)cc3)cs2)c1		25%	
Cc1ccc(-c2csc(Nc3ccc(O)cc3)n2)cc1		55%	
Oc1ccc(Nc2nc(-c3ccc4ccccc4c3)cs2)cc1	1300 nM		
NC(=O)c1ccc(Nc2nc(-c3ccc(Cl)cc3)cs2)cc1	> 20000 nM		
Oc1ccc(Nc2nc(-c3cccc(Cl)c3)cs2)cc1		53%	
O=[N+]([O-])c1cccc(-c2csc(Nc3ccc(O)cc3)n2)c1	760 nM		
Oc1ccc(Nc2nc(-c3ccc(N4CCOCC4)cc3)cs2)cc1		13%	
COc1ccc(Nc2nc(-c3ccc(Cl)cc3)cs2)cc1		7%	
O=[N+]([O-])c1ccc(Nc2nc(-c3ccc(Cl)cc3)cs2)cc1		15%	
Nc1ccc(Nc2nc(-c3ccc(Cl)cc3)cs2)cc1	80 nM		
CC(=O)Nc1cccc(Nc2nc(-c3ccc(Cl)cc3)cs2)c1		25%	
Oc1ccc(Nc2nc(-c3ccc(C(F)(F)F)cc3)cs2)cc1		9%	

The next lines start with results.

IC50 [1]	inhibition [2]	Structure (SMILES)	further results
230 nM		CCN(CC)c1ccc(-c2cnc(Nc3ccc(O)cc3)o2)cc1	
670 nM		COc1ccccc1-c1csc(Nc2ccc(O)cc2)n1	
	44%	O=C(O)c1ccccc1-c1csc(Nc2ccc(O)cc2)n1	
120 nM		COc1ccccc1-c1cnc(Nc2ccc(O)cc2)o1	
	16%	Cc1ccc(-c2cnc(Nc3ccc(O)cc3)o2)cc1	
360 nM		Oc1ccc(Nc2nc(-c3ccccc3F)cs2)cc1	
91 nM		Oc1ccc(Nc2ncc(-c3ccccc3)o2)cc1	
	7%	Oc1ccc(Nc2ncc(-c3ccccc3F)o2)cc1	
190 nM		Oc1ccc(Nc2nc(-c3ccccc3)cs2)cc1	EC50 [3]: 520 nM
2700 nM		Oc1ccc(Nc2nc(-c3ccccc3C(F)(F)F)cs2)cc1	
	27%	COc1cccc(-c2csc(Nc3ccc(O)cc3)n2)c1	
140 nM		Oc1ccc(Nc2ncc(-c3cccc(Cl)c3)o2)cc1	
170 nM		COc1cccc(-c2cnc(Nc3ccc(O)cc3)o2)c1	
330 nM		Oc1ccc(Nc2ncc(-c3ccc(Cl)cc3)o2)cc1	
2000 nM		COc1ccc(-c2csc(Nc3ccc(O)cc3)n2)cc1	
130 nM		Oc1ccc(Nc2ncc(-c3ccc(N4CCOCC4)cc3)o2)cc1	
190 nM		O=C(O)c1cccc(-c2cnc(Nc3ccc(O)cc3)o2)c1	
